These results are taken from ChEMBL document CHEMBL1143014, “Cytotoxic activity of some natural and synthetic ent-kauranes” (J Nat Prod, 2007).

Assay type in all cases: cell-based; call rule not given here
For one series, the system named is A549. The series can be described thus: Cytotoxicity against human A549 cells after 72 hrs. The following applies: for Activity: human, a549, 72 h; for pEC50: Homo sapiens, A549, 72 h. The gist of the method: (§1)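 Sulforhodamine B assay run per the NCI procedure. Cells grown at 37 °C, humidified 5% CO2, in RPMI-1640 with 25 mM HEPES, […], 10% (v/v) FBS and 100 µg/mL kanamycin. Compounds dissolved in DMSO (final ≤1% v/v) and applied continuously for 72 h. EC50 is the concentration cutting cell number by 50%, interpolated from dose-response data. Assays run in triplicate. Doxorubicin served as positive control.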

The subject of a further series is PC-3. The series can be described thus: Cytotoxicity against human PC3 cells after 72 hrs. To be noted: for Activity: human, pc-3, 72 h; for pEC50: Homo sapiens, PC-3, 72 h. The gist of the method: as §1
Another series has as its system 1A9. The series can be described thus: Cytotoxicity against human 1A9 cells after 72 hrs. The following applies: for Activity: human, 1a9, 72 h; for pEC50: Homo sapiens, 1A9, 72 h. The gist of the method:
as §1

The next series deals with MCF7. In words: Cytotoxicity against human MCF7 cells after 72 hrs. To be noted: for Activity: human, mcf7, 72 h; for pEC50: Homo sapiens, MCF7, 72 h. The gist of the method: as §1
The test system of the next series is KB. The series can be described thus: Cytotoxicity against human KB cells after 72 hrs. The following applies: for Activity: human, kb; for pEC50: Homo sapiens, KB. The gist of the method: as §1
Series [1] in a line: Cytotoxicity against human multidrug-resistant KB-VIN cells after 72 hrs. To be noted: for Activity: human, kb-vin; for pEC50: Homo sapiens, KBVIN. The gist of the method: as §1

pEC50: −log10 of the molar value.

In the case of `C=C1[C@@H]2CC[C@@H]3[C@@](CCC4[C@H](C(=O)O)C[C@@H](O)C[C@]43C)(C2)[C@@H]1O` (some centres not stated) [ATRACTYLIGENIN], the Activity result (in the series on A549; with PC-3; in the series with 1A9; in the series on MCF7; in the series with KB; in series [1]) was “Not Active” in each case.
Consider `C=C1C(=O)[C@@]23CCC4[C@H](C(=O)OC)C[C@@H](OC(=O)[C@@H]5OC(c6ccccc6)=N[C@H]5c5ccccc5)C[C@@]4(C)[C@@H]2CC[C@@H]1C3` (some centres not stated), for which the negative-log EC50 (pEC50) (usually the EC50 on a negative log10 scale, so that one unit is a factor of ten) was 5.66 in the series with A549; 5.66 in the series on PC-3; 5.74 with 1A9; 4.93 in the series with MCF7; 5.52 in the series on KB; 5.32 in series [1].
With `C=C1[C@@H]2CC[C@@H]3[C@@](CCC4[C@H](C(=O)OC)C/C(=N\NS(=O)(=O)c5ccc(C)cc5)C[C@]43C)(C2)[C@@H]1O` (some centres not stated), the pEC50 in the series on A549 was 4.61; in the series with PC-3, 4.80; in the series with 1A9 it was 5.12; in the series with MCF7 it was 4.74; with KB it was 4.74; in series [1], 4.69.
Turning to `C=C1C(=O)[C@@]23CCC4[C@H](C(=O)OC)CCC[C@@]4(C)[C@@H]2CC[C@@H]1C3` (some centres not stated), the pEC50 was 5.36 with A549; 5.51 in the series on PC-3; 6.15 in the series with 1A9; 5.30 in the series on MCF7; 5.89 in the series on KB; 5.89 in series [1].
With `C=C1C(=O)[C@@]23CCC4[C@H](C(=O)OC)C[C@@H](O)C[C@@]4(C)[C@@H]2CC[C@@H]1C3` (some centres not stated), the pEC50 in the series with A549 is 6.00; in the series on PC-3, 5.40; with 1A9, 6.52; in the series on MCF7, 5.70; in the series on KB, 5.82; in series [1], 5.59.
As for `C=C1C(=O)[C@@]23CCC4[C@H](C(=O)OC)C[C@@H](OC(C)=O)C[C@@]4(C)[C@@H]2CC[C@@H]1C3` (some centres not stated), the negative-log EC50 (pEC50) was 5.48 with A549; 5.85 in the series with PC-3; 6.30 in the series on 1A9; 6.05 in the series on MCF7; 5.44 in the series on KB; 5.40 in series [1].
Turning to `C=C1C(=O)[C@@]23CCC4[C@H](C(=O)OC)C[C@@H](OC(=O)[C@H](O)[C@@H](NC(=O)c5ccccc5)c5ccccc5)C[C@@]4(C)[C@@H]2CC[C@@H]1C3` (some centres not stated), the pEC50 in the series on A549 is 5.77; in the series on PC-3, 6.22; in the series with 1A9 it was 6.40; in the series on MCF7, 5.82; in the series on KB, 5.59; in series [1], 5.46.
In the case of `C=C1C(=O)[C@@]23CCC4[C@H](C(=O)OC)C[C@@H](OC(=O)c5ccc6c(c5)OCO6)C[C@@]4(C)[C@@H]2CC[C@@H]1C3` (some centres not stated), the negative-log EC50 (pEC50) with A549 was 4.72; with PC-3, 5.04; in the series on 1A9, 5.52; in the series on MCF7, 4.67; in the series on KB, 5.96; in series [1], 5.52.
`COc1cccc2c1C(=O)c1c(O)c3c(c(O)c1C2=O)C[C@@](O)(C(=O)CO)C[C@@H]3O[C@H]1C[C@H](N)[C@H](O)[C@H](C)O1` [DOXORUBICIN]: the negative-log EC50 (pEC50) in the series with A549 is 6.05; with PC-3 it was 5.70; in the series with 1A9, 7.00; in the series on MCF7, 6.70; in the series with KB it was 6.40; in series [1], 5.77.
Consider `C=C1C(=O)[C@@]23CCC4[C@H](C(=O)OC)C[C@@H](OS(=O)(=O)c5ccc(C)cc5)C[C@@]4(C)[C@@H]2CC[C@@H]1C3` (some centres not stated), for which the negative logarithm of the EC50 (pEC50) in the series with A549 is 5.64; with PC-3, 5.59; in the series with 1A9, 6.30; in the series with MCF7, 5.37; in the series on KB, 5.85; in series [1], 5.46.
`C=C1C(=O)[C@@]23CCC4[C@H](C(=O)OC)CC(=O)C[C@@]4(C)[C@@H]2CC[C@@H]1C3` (some centres not stated) [ATRACTYLIGENIN METHYL ESTER]: the negative logarithm of the EC50 (pEC50) is 5.47 in the series on A549; 5.96 in the series with PC-3; 6.70 with 1A9; 6.00 in the series on MCF7; 5.80 in the series with KB; 5.80 in series [1].
On to `C=C1[C@@H]2CC[C@@H]3[C@@](CCC4[C@H](C(=O)OC)C[C@@H](O)C[C@]43C)(C2)[C@@H]1O` (some centres not stated) [ATRACTYLIGENIN METHYL ESTER], for which the Activity result (in the series on A549; in the series with PC-3; in the series with 1A9; in the series with MCF7; with KB; in series [1]) was “Not Active” throughout.
